M1 ag – human M1 muscarinic receptor agonists, primary screen, Fluo-8 calcium fluorescence, CHO-K1 cells, HTS; Muscarinic acetylcholine receptor M1 (Homo sapiens), P11229; CHO-K1 hM1, agonist mode; 0% DMSO, 100% acetylcholine EC100; activation, % at 3 µM; actives 0.33% (n = 360,000); AID 588814, 2011;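 active = activation above the run's mean compound activation plus 3 SD, cut at about 16% in these data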;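 note: peak over basal fluorescence ratio within a 140 s kinetic read after compound addition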
TAAR1 antagonist – human TAAR1 antagonists, primary screen, Fluo-8 calcium fluorescence, CHO RD-HGA16 cells; Trace amine-associated receptor 1 (Homo sapiens), Q96RJ0; antagonist; inhibition, % at 3 µM; actives 1.5% (n = 360,000); AID 624466, 2012;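 active = inhibition above a per-plate cutoff, the mean inhibition of test compounds on that plate plus 3 SD, cut at about 49% in these data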;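 note: 0% = DMSO plus EC80 beta-PEA response and 100% = DMSO alone without agonist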
Target sequence (Q96RJ0 whole entry, looked up): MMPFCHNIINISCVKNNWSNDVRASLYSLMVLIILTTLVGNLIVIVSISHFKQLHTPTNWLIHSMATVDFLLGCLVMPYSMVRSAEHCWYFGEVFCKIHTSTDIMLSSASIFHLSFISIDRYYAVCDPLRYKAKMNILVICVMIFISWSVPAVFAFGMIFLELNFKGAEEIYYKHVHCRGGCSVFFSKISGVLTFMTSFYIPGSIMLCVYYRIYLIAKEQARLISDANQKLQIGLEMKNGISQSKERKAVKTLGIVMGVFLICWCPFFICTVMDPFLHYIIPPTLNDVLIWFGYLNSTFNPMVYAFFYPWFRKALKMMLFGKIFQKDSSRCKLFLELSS
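test system = CHO RD-HGA16 cells bearing hTAAR1 | replication = singlicate | controls = DMSO-only wells and EC80 β-PEA-stimulated wells | reagent = EC80 β-phenethylamine stimulus | read-out basis = percent inhibition of PEA-evoked calcium signal, max/basal emission ratio | schedule = seeding 17-24 h prior, 75-min 37 °C, 30-min RT dye loading | signal = kinetic Fluo-8 calcium fluorescence measurement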
M1 antag – human M1 muscarinic receptor antagonists, primary screen, CHO-K1 cells, Fluo-8 calcium fluorescence, 1536-well; actives 1.3% (n = 360,000); Muscarinic acetylcholine receptor M1 (Homo sapiens), P11229; CHO-K1 hM1, ACh EC80 antagonist; inhibition, % at 3 µM;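 active = percent inhibition above its own plate's cutoff, namely the mean of that plate's compound wells plus 3 SD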;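 note: peak over basal fluorescence ratio during 140 s after agonist addition; 0% = ACh EC80 plus DMSO and 100% = DMSO alone without agonist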
m5-HT2A agonist – mouse Htr2a agonists via beta-arrestin recruitment, primary screen, cell-based, luminescence. 5-hydroxytryptamine receptor 2A (Mus musculus), P35363. CHO-K1 mHTR2A beta-arrestin complementation; percent of 30 µM serotonin response. activation, % at 7.6 µM. actives 0.66% (n = 360,000). AID 624169, 2012;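 active = activation above a run cutoff, the mean activation of all tested compounds plus 3 SD, cut at about 14% in these data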;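 note: 0% = plate median of compound wells and 100% = 30 µM serotonin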
CHRM1 PAM – human M1 muscarinic receptor positive allosteric modulators, primary screen, CHO-K1 cells, Fluo-8 calcium fluorescence, 1536-well; AID 588819, 2011; Muscarinic acetylcholine receptor M1 (Homo sapiens), P11229; actives 0.088% (n = 360,000); activation, % at 3 µM; CHO-K1 hM1, ACh EC20; 0% = ACh EC20, 100% = maximal ACh; in the data active = activation above about 19%, passing the limit was not always enough
TAAR1 agonist – human TAAR1 agonists, primary screen, Fluo-8 calcium fluorescence, CHO RD-HGA16 cells | vehicle wells 0%, saturating PEA agonist 100% | activation, % at 3 µM | actives 0.99% (n = 360,000);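 active = activation above the mean activation of all test compounds in the run plus 3 SD, cut at about 38% in these data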
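System: CHO-derived RD-HGA16 cells with stable Gα16 and human TAAR1 / Times: 17-24 h plating, Fluo-8 75 min 37 °C, 30 min RT / Technique: calcium-sensitive Fluo-8 signal, excitation 470-495, emission 515-575 nm / Measure: % activation relative to PEA EC100 response / Benchmarks: DMSO and PEA EC100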
TAAR1 ag conf – human TAAR1 agonists, retest of hits, confirmation, Fluo-8 calcium fluorescence, CHO RD-HGA16 cells. scaled: DMSO 0%, maximal phenethylamine 100%. shares compounds with TAAR1 agonist. actives 82% (n = 2,400). activation, % at 3 µM;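 active = activation above a cutoff set at the run's mean compound activation plus 3 SD, cut at about 39% in these data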
Ga16 ag counter – nonselective calcium mobilization agonists, CHO-Ga16 cells, counter-screen for hTAAR1 agonist project, cell-based, fluorescence, CHO-Ga16 parental line | shares compounds with TAAR1 agonist | Fluo-8 calcium fluorescence; normalized to maximal ATP response, DMSO zero | activation, % at 3 µM | actives 50% (n = 2,400);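 active = activation above the run cutoff, the mean activation over all tested wells plus 3 SD, cut at about 12% in these data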;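 note: 0% = DMSO wells and 100% = maximal ATP response on the peak over basal ratio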
TAAR1 desens – TAAR1 desensitization by agonist hits, confirmation, counter-screen for TAAR1 agonist project, cell-based, fluorescence, tachyphylaxis. inhibition, % at 3 µM. shares compounds with TAAR1 agonist. AID 651951, 2012. CHO RD-HGA16 hTAAR1, Fluo-8 calcium, beta-PEA response inhibition. actives 46% (n = 2,400);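 active = inhibition above the run cutoff, the mean inhibition of all test compounds plus 3 SD, cut at about 49% in these data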;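 note: beta-PEA stimulus applied at its EC80; loss of beta-PEA calcium signal after compound pretreatment read as receptor desensitization; 0% = DMSO with beta-PEA at EC80 and 100% = DMSO alone without agonist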
Ga16 nonsel ant – inhibition of ATP-evoked calcium response in CHO-Ga16 cells, counter-screen for TAAR1 agonist project, cell-based, fluorescence. CHO-Ga16 ATP-induced calcium, Fluo-8 fluorescence. inhibition, % at 3 µM. AID 651952, 2012. actives 39% (n = 2,400). shares compounds with TAAR1 agonist;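 active = inhibition above the plate's mean compound inhibition plus 3 SD, computed per plate, cut at about 22% in these data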;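 note: 0% = EC80 ATP with DMSO and 100% = DMSO wells without ATP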
Starred values were filed as active, the others as inactive; x = not tested or not shown. Most compounds without a hit are left out; they make up all but 3.9% or so of the library.

SMILES	M1 ag	TAAR1 antagonist	M1 antag	m5-HT2A agonist	CHRM1 PAM	TAAR1 agonist	TAAR1 ag conf	Ga16 ag counter	TAAR1 desens	Ga16 nonsel ant
COc1cc(C(C)=O)ccc1OC(=O)N1CCOCC1	1.6	-16.3	-3.5	9.8	7.3	3.2	x	x	x	x
CC(C)c1c(C(=O)N/N=C/c2ccoc2)nnn1-c1nonc1N	9.5	-4.7	-8.3	2.1	6.1	64.7*	24.0	32.4*	18.2	7.2
Nc1sc2c(c1C(=O)NCCc1ccccc1)CCC2	-1.0	29.5	-6.4	4.7	3.1	53.5*	81.1*	2.6	61.4*	6.7
CC(C)c1c(C(=O)N/N=C/c2ccsc2)nnn1-c1nonc1N	27.8*	1.6	17.4	-12.7	-6.9	104.7*	124.2*	82.5*	42.9	17.4
Cc1sc(NC(=O)CSc2nnc(COc3ccccc3)n2C)c(C#N)c1C	-3.3	47.1	-11.1	-1.1	5.8	53.3*	10.8	4.3	19.3	7.8
COC(=O)C1=C(C)N(C)C(=NCC2CC2)NC1c1cccc(C(F)(F)F)c1 (configuration not stated)	x	6.3	x	x	x	3.4	x	x	x	x
Cc1ccc(NC(=O)C(C)N2C(=O)c3ccccc3C2=O)cc1S(=O)(=O)N1CCOCC1 (configuration not stated)	-0.7	2.1	-18.5	3.3	17.1	5.3	x	x	x	x
CC(=C/c1ccco1)/C=N/NC(=O)c1nnn(-c2nonc2N)c1CN(C)C	-4.3	-8.9	-10.9	2.8	8.6	6.4	x	x	x	x
Cc1cc(C)nc(OC(C(=O)O)C(OCCc2ccccc2)(c2ccc(F)cc2)c2ccc(F)cc2)n1 (configuration not stated)	-4.3	1.0	-17.0	1.0	4.8	121.7*	127.8*	89.5*	25.7	4.9
Cn1c(SCC(=O)N2CCN(S(=O)(=O)c3ccccc3)CC2)nc2ccccc21	-4.9	x	8.3	-0.4	-10.7	x	x	x	x	x
C=CCn1c(SCc2ccc(C(=O)O)cc2)nc2sc(C)c(C)c2c1=O	-5.6	-26.3	-9.8	13.2	5.3	-1.9	x	x	x	x
NC(=O)c1ccsc1NC(=O)CSc1nnc(NC2CC2)s1	-2.0	0.5	-5.7	-2.4	-2.5	0.5	x	x	x	x
CC(C)(C)C1CCc2onc(C(=O)NC3CCCC3)c2C1 (configuration not stated)	5.5	-24.4	-11.2	3.9	5.6	45.1*	71.0*	38.6*	9.1	5.1
O=C(CCN1Cc2ccccc2C1)c1ccc2c(c1)OCCO2	-12.2	7.0	8.8	7.6	-11.1	38.2*	67.8*	3.2	12.8	11.8
Brc1ccc(-c2csc(N3CCc4ccccc4C3)n2)cc1	-0.4	4.9	-10.7	1.0	-3.9	50.2*	13.2	5.2	-0.7	6.8
COCCCNCCCCOc1c(Cl)cc(C)cc1Br	-6.9	32.2	1.1	-5.5	0.4	58.8*	91.5*	22.4*	76.8*	7.6
CCc1ccc(Cc2cnc(NC(=O)C3=NCCN3)s2)cc1	-2.5	4.2	-13.6	-3.7	13.6	2.5	x	x	x	x
Cc1oc(-c2cc(F)cc(F)c2)nc1CN1CCN(C(=O)c2ccco2)CC1	-2.9	-9.1	-1.4	-2.7	2.9	3.6	x	x	x	x
CCN(CC)S(=O)(=O)c1ccc(C)c(NC(=O)CNc2cccc(S(=O)(=O)N3CCOCC3)c2)c1	-1.3	17.6	3.2	5.0	-1.9	3.3	x	x	x	x
c1ccc(OCCCCN2CCCCC2)cc1	-4.8	-19.7	-0.1	0.2	0.9	0.9	x	x	x	x
O=C(CNCc1ccccn1)N1CCc2ccccc2C1	-4.3	2.9	2.0	3.7	1.0	46.7*	28.4	0.1	-2.2	5.7
Cc1nnn(-c2nonc2N)c1C(=O)NNC(=O)c1ccc(Cl)c(Cl)c1	0.7	9.5	0.4	1.3	2.8	54.8*	72.2*	6.0	21.4	8.3
Cc1cc(C(=O)COC(=O)c2ccc(NC(=O)CC#N)cc2)c(C)n1CCc1ccc(F)cc1	-5.3	45.5	9.4	-7.2	-5.3	54.5*	81.5*	6.5	77.3*	30.4*
CCN(CC)c1ccc(/C=C2\C(=O)c3ccc(C(=O)O)cc3C2=O)cc1	126.2*	85.6*	62.3*	-1.3	-28.9	124.8*	143.9*	162.6*	89.0*	92.0*
CCCCc1c(Cc2cccc(F)c2)ncn1CCc1ccccc1OC	x	31.9	x	-6.0	x	48.3*	48.1*	11.1	50.3*	32.8*
Cc1ccccc1NC(=O)CCCC(=O)c1ccccc1	-3.7	14.0	-12.1	-3.0	6.7	0.8	x	x	x	x
COCCCNC(=O)[C@@H](Cc1ccccc1)NC(=O)[C@H]1O[C@@H](n2ccc(=O)[nH]c2=O)[C@H](O)[C@@H]1O	x	-6.4	x	x	x	0.5	x	x	x	x

Compound activity from PubChem BioAssay.
